Source: ChEMBL document CHEMBL1136719, “[(3-Chlorophenyl)piperazinylpropyl]pyridazinones and analogues as potent antinociceptive agents” (2003)

Experiments:
Assay type in all cases: functional
[1] = system: Mus musculus; experiment: Percentage of analgesic efficacy compared to morphine at 8 mg/kg
Procedure, shortened: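 Analgesic efficacy was measured in the mouse hot-plate test (52.5 °C, paw-licking latency) at the maximal analgesic dose. It is expressed as a percentage of the maximal effect of morphine (8 mg/kg sc), which is taken as 100%.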

[2] = species on record: Mus musculus; experiment: Antinociceptive effect determined before treatment in the mouse hotplate test; set-up: unit not given beside the values
Procedure, shortened: (§1)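 Male Swiss albino mice (23-30 g) were placed on a plate held at 52.5 ± 0.1 °C. Fore or hind paw licking was the endpoint. Latency was timed before dosing and at intervals up to 60 min after, with a 45 s cutoff. Mice scoring below 12 or over 18 s in the pretest were excluded. Compounds were given in saline or 1% CMC at 10 mL/kg sc or po.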

[3] = system: Mus musculus; experiment: Antinociceptive effect expressed as licking latency determined at 20 mg/kg after 60 minutes of subcutaneous administration in the mouse hotplate test; procedure, shortened: as §1
[4] = system: Mus musculus; experiment: Maximal analgesic dose required to cause antinociceptive effect in the mouse hot plate method by subcutaneous administration
[5] = system: Mus musculus; experiment: Antinociceptive effect expressed as licking latency determined at 20 mg/kg after 30 minutes of subcutaneous administration in the mouse hotplate test; procedure, shortened: as §1
[6] = system: Mus musculus; experiment: Antinociceptive effect expressed as licking latency determined at 20 mg/kg after 45 minutes of subcutaneous administration in the mouse hotplate test; procedure, shortened: as §1
[7] = system: Mus musculus; experiment: Minimal nontoxic dose in the mouse hot plate method by subcutaneous administration
[8] = system: Mus musculus; experiment: Percentage of antagonism exerted by reserpine at 2 mg/kg
[9] = system: Mus musculus; experiment: Antinociceptive effect expressed as licking latency determined at 20 mg/kg after 15 minutes of subcutaneous administration in the mouse hotplate test; procedure, shortened: as §1
[10] = system: Mus musculus; experiment: Antinociceptive effect expressed as licking latency determined at 3 mg/kg after 45 minutes of subcutaneous administration in the mouse hotplate test; procedure, shortened: as §1
[11] = system: Mus musculus; experiment: Antinociceptive effect expressed as licking latency determined at 3 mg/kg after 30 minutes of subcutaneous administration in the mouse hotplate test; procedure, shortened: as §1
[12] = system: Mus musculus; experiment: Antinociceptive effect expressed as licking latency determined at 3 mg/kg after 15 minutes of subcutaneous administration in the mouse hotplate test; procedure, shortened: as §1
[13] = system: Mus musculus; experiment: Antinociceptive effect expressed as licking latency determined at 3 mg/kg after 60 minutes of subcutaneous administration in the mouse hotplate test; procedure, shortened: as §1
[14] = system: Mus musculus; experiment: Antinociceptive effect expressed as licking latency determined at 10 mg/kg after 60 minutes of oral administration in the mouse hotplate test; procedure, shortened: as §1
[15] = system: Mus musculus; experiment: Maximal analgesic dose required to cause antinociceptive effect in the mouse hot plate method by oral administration
[16] = system: Mus musculus; experiment: Antinociceptive effect expressed as licking latency determined at 10 mg/kg after 45 minutes of oral administration in the mouse hotplate test; procedure, shortened: as §1
[17] = system: Mus musculus; experiment: Antinociceptive effect expressed as licking latency determined at 10 mg/kg after 30 minutes of oral administration in the mouse hotplate test; procedure, shortened: as §1
[18] = system: Mus musculus; experiment: Antinociceptive effect expressed as licking latency determined at 10 mg/kg after 15 minutes of oral administration in the mouse hotplate test; procedure, shortened: as §1
[19] = system: Mus musculus; experiment: Antinociceptive effect expressed as licking latency determined at 1 mg/kg after 15 minutes of subcutaneous administration in the mouse hotplate test; procedure, shortened: as §1
[20] = system: Mus musculus; experiment: Antinociceptive effect expressed as licking latency determined at 1 mg/kg after 30 minutes of subcutaneous administration in the mouse hotplate test; procedure, shortened: as §1
[21] = system: Mus musculus; experiment: Antinociceptive effect expressed as licking latency determined at 1 mg/kg after 60 minutes of subcutaneous administration in the mouse hotplate test; procedure, shortened: as §1
[22] = system: Mus musculus; experiment: Antinociceptive effect expressed as licking latency determined at 1 mg/kg after 45 minutes of subcutaneous administration in the mouse hotplate test; procedure, shortened: as §1
[23] = system: Mus musculus; experiment: Antinociceptive effect expressed as licking latency determined at 6 mg/kg after 60 minutes of subcutaneous administration in the mouse hotplate test; procedure, shortened: as §1
[24] = system: Mus musculus; experiment: Antinociceptive effect expressed as licking latency determined at 6 mg/kg after 15 minutes of subcutaneous administration in the mouse hotplate test; procedure, shortened: as §1
[25] = system: Mus musculus; experiment: Antinociceptive effect expressed as licking latency determined at 6 mg/kg after 45 minutes of subcutaneous administration in the mouse hotplate test; procedure, shortened: as §1
[26] = system: Mus musculus; experiment: Antinociceptive effect expressed as licking latency determined at 6 mg/kg after 30 minutes of subcutaneous administration in the mouse hotplate test; procedure, shortened: as §1
[27] = system: Mus musculus; experiment: Antinociceptive effect expressed as licking latency determined at 8 mg/kg after 15 minutes of subcutaneous administration in the mouse hotplate test
Procedure, shortened: (§2)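 Male Swiss albino mice (23-30 g), acclimatised 24 h at 23 ± 1 °C. Dosed sc in 10 mL kg⁻¹ of saline, 1% carboxymethylcellulose, or saline + DMSO 2:1 vehicle. Placed on a 52.5 ± 0.1 °C hot plate, timed to fore or hind paw licking. Pretest latency had to be 12–18 s. Cutoff was 45 s. Latency was read before dosing and at 15, 30, 45 and 60 min after.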

[28] = system: Mus musculus; experiment: Antinociceptive effect expressed as licking latency determined at 8 mg/kg after 45 minutes of subcutaneous administration in the mouse hotplate test; procedure, shortened: as §2
[29] = system: Mus musculus; experiment: Antinociceptive effect expressed as licking latency determined at 8 mg/kg after 30 minutes of subcutaneous administration in the mouse hotplate test; procedure, shortened: as §2
[30] = system: Mus musculus; experiment: Antinociceptive effect expressed as licking latency determined at 8 mg/kg after 60 minutes of subcutaneous administration in the mouse hotplate test; procedure, shortened: as §2

With `Cc1noc2c(-c3ccccc3)nn(CCCN3CCN(c4cccc(Cl)c4)CC3)c(=O)c12` as the molecule, how does the Analgesic effect [1] read?
The Analgesic effect was 104%.

What about the Activity [2] of the same molecule?
Its Activity is 14.6.

What about the Licking latency [3] of the same molecule?
The Licking latency was 29.3.

And the MAD [4]?
Its MAD is 0.3 mg/kg.

What about the Licking latency [5] of the same molecule?
The Licking latency was 34.5.

And the Licking latency [6]?
Its Licking latency is 31.2.

And the MNTD [7]?
The MNTD was 60 mg/kg.

And the Antagonism [8]?
Its Antagonism is 100%.

And the Licking latency [9]?
Its Licking latency is 19.6.

Which results are given for `CC(=O)c1c(C)nn(CCCN2CCN(c3cccc(Cl)c3)CC2)c(=O)c1N`?
Analgesic effect [1]: 100%; Activity [2]: 15.5; Licking latency [10]: 34.3; Licking latency [11]: 33.2; MAD [4]: 0.1 mg/kg; Licking latency [12]: 23.7; MNTD [7]: 20 mg/kg; Antagonism [8]: 0%; Licking latency [13]: 32.7

For `Cc1onc2c(=O)n(CCCN3CCN(c4cccc(Cl)c4)CC3)nc(-c3ccccc3)c12`, which Analgesic effect [1] is on record?
Its Analgesic effect is 75%.

What about the Activity [2] of the same molecule?
Its Activity is 15.1.

And the Licking latency [14]?
The Licking latency was 16.6.

And the MAD [15]?
The MAD was 1 mg/kg.

And the Licking latency [16]?
The Licking latency was 19.1.

What about the MNTD [7] of the same molecule?
The MNTD was 50 mg/kg.

What about the Antagonism [8] of the same molecule?
The Antagonism was 94%.

What about the Licking latency [17] of the same molecule?
Its Licking latency is 25.1.

And the Licking latency [18]?
The Licking latency was 20.8.

With `CCOC(=O)c1nn(CCCN2CCN(c3cccc(Cl)c3)CC2)c(=O)c2noc(C)c12` as the molecule, how does the Analgesic effect [1] read?
The Analgesic effect was 71%.

And the Activity [2]?
Its Activity is 16.

What about the Licking latency [3] of the same molecule?
Its Licking latency is 17.8.

And the MAD [4]?
Its MAD is 10 mg/kg.

What about the Licking latency [5] of the same molecule?
The Licking latency was 23.8.

What about the Licking latency [6] of the same molecule?
The Licking latency was 23.2.

What about the MNTD [7] of the same molecule?
The MNTD was 40 mg/kg.

And the Antagonism [8]?
The Antagonism was 0%.

And the Licking latency [9]?
Its Licking latency is 22.2.

What does the source list for `C=Cc1c(C)nn(CCCN2CCN(c3cccc(Cl)c3)CC2)c(=O)c1N`?
Analgesic effect [1]: 100%; Activity [2]: 14.2; Licking latency [19]: 21.3; MAD [4]: 0.1 mg/kg; Licking latency [20]: 33.5; Licking latency [21]: 22.6; MNTD [7]: 20 mg/kg; Antagonism [8]: 61%; Licking latency [22]: 28.2

`Cc1nn(CCCN2CCN(c3cccc(Cl)c3)CC2)c(=O)c(N)c1C(C)O` (configuration not stated) was tested. Which Analgesic effect [1] did it give?
The Analgesic effect was 101%.

And the Activity [2]?
Its Activity is 14.5.

What about the Licking latency [23] of the same molecule?
Its Licking latency is 23.3.

What about the Licking latency [24] of the same molecule?
The Licking latency was 22.4.

And the MAD [4]?
Its MAD is 0.3 mg/kg.

What about the Licking latency [25] of the same molecule?
Its Licking latency is 29.3.

What about the Licking latency [26] of the same molecule?
The Licking latency was 33.7.

And the MNTD [7]?
Its MNTD is 40 mg/kg.

What about the Antagonism [8] of the same molecule?
The Antagonism was 100%.

What does the source list for `Cc1nn(CCCN2CCN(c3cccc(Cl)c3)CC2)c(=O)c2noc(C)c12`?
Analgesic effect [1]: 72%; Activity [2]: 16.6; Licking latency [3]: 17.6; MAD [4]: 10 mg/kg; Licking latency [5]: 24; Licking latency [6]: 22.6; MNTD [7]: 40 mg/kg; Antagonism [8]: 92%; Licking latency [9]: 18

How did the Analgesic effect [1] turn out when `CN1CC[C@]23c4c5ccc(O)c4O[C@H]2[C@@H](O)C=C[C@H]3[C@H]1C5` [MORPHINE] was run?
Its Analgesic effect is 100%.

What about the Activity [2] of the same molecule?
The Activity was 14.6.

What about the Licking latency [27] of the same molecule?
The Licking latency was 24.5.

And the Licking latency [28]?
Its Licking latency is 26.4.

What about the MAD [4] of the same molecule?
Its MAD is 0.2 mg/kg.

And the Licking latency [29]?
Its Licking latency is 28.7.

And the MNTD [7]?
Its MNTD is 30 mg/kg.

And the Antagonism [8]?
Its Antagonism is 0%.

What about the Licking latency [30] of the same molecule?
The Licking latency was 23.8.
